From ChEMBL document CHEMBL1127019, “(S)-N-tert-butyl-3-(4-(2-methoxyphenyl)-piperazin-1-yl)-2-phenylpropanamide [(S)-WAY-100135]: a selective antagonist at presynaptic and postsynaptic 5-HT1A receptors” (J Med Chem, 1993) come the findings set out here.

Assay [1] has as its target D(2) dopamine receptor (Rattus norvegicus) (UniProt P61169). The experiment in a line: In vitro binding affinity towards the dopamine receptor D2 at 10 e-6 M. Put shortly: (§1)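 Radioligand binding in vitro. Values are mean percent inhibition at 10⁻⁶ M, from at least three experiments each run in triplicate.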
The target of assay [2] is D(1A) dopamine receptor (Rattus norvegicus) (UniProt P18901). As to the kind of experiment: In vitro binding affinity towards the dopamine receptor D1 at 10 e-6 M. Put shortly:
as §1

For assay [3], the target named is 5-hydroxytryptamine receptor 1B (Rattus norvegicus) (UniProt P28564). As to the kind of experiment: In vitro binding affinity towards the 5-hydroxytryptamine 1B receptor at 10 e-6 M. Put shortly: as §1
Sequence of 5-hydroxytryptamine receptor 1B (Rattus norvegicus) (P28564 whole entry): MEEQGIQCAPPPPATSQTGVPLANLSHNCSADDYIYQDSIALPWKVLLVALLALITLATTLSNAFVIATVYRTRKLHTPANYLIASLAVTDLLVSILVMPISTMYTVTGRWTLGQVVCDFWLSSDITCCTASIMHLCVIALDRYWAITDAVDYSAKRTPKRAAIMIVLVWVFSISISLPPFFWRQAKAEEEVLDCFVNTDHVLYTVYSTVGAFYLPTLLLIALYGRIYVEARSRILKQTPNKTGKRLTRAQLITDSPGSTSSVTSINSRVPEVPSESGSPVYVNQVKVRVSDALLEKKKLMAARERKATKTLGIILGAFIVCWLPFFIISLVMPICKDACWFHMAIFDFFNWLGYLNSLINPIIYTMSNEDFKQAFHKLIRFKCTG
The target in assay [4] is T1, Adrenergic receptor alpha-1 (Rattus norvegicus, UniProt P15823+P23944+P43140).
T1 sequence (P15823 whole entry): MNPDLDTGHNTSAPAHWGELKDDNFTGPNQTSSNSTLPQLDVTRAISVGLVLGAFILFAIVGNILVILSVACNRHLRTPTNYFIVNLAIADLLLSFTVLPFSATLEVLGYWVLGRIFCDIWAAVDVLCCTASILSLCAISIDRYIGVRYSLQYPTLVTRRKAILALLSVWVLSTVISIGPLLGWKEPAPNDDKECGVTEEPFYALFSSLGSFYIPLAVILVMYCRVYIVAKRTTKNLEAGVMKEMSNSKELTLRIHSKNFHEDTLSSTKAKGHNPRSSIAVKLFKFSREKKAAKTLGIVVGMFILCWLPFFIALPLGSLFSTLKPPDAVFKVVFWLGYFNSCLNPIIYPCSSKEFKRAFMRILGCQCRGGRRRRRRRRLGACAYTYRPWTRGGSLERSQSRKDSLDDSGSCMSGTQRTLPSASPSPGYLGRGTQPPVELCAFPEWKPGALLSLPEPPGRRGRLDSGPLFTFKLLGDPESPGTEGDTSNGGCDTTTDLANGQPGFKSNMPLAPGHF
T1 sequence (P23944 whole entry): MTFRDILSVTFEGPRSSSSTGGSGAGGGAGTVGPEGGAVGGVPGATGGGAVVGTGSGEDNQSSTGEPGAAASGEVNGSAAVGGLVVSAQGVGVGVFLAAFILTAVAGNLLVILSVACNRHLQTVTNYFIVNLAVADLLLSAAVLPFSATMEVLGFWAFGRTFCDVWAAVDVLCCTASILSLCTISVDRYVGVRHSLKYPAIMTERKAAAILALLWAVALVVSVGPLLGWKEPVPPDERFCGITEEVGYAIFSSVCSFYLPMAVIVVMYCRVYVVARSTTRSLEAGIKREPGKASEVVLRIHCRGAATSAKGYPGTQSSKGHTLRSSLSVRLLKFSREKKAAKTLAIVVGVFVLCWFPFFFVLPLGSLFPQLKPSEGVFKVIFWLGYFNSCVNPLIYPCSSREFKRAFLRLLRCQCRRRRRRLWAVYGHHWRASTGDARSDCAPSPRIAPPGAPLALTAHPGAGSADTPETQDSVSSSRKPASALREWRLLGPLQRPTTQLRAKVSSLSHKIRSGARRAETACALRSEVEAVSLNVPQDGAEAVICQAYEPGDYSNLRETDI
T1 sequence (P43140 whole entry): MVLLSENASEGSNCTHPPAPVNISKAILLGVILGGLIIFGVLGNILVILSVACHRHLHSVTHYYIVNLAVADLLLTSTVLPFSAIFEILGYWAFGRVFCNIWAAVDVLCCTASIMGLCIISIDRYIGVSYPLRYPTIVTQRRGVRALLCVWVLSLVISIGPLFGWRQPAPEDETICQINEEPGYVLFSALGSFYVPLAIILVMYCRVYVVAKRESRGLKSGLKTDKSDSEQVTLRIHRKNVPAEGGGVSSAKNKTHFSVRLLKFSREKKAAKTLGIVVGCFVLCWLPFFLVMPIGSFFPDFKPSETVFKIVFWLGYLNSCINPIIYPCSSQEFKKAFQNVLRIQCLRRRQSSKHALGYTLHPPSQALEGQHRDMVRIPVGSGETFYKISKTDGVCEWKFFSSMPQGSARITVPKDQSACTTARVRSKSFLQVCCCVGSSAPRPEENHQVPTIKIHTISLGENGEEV
The experiment in a line: In vitro binding affinity towards the anor-adrenergic alpha-1 receptor at 10 e-6 M. Format: protein assay. Put shortly: as §1

Assay [5] concerns the target Adrenergic receptor beta (Rattus norvegicus) (UniProt P18090+P10608+P26255). As to the kind of experiment: (§2) In vitro binding affinity towards the noradrenergic beta receptor at 10 e-6 M. In kind it is protein assay. Put shortly:
(§3)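 Radioligand binding at the receptor site, run at 10⁻⁶ M. Reported as mean percent inhibition from at least three experiments, each performed in triplicate.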

The test system of assay [6] is Rattus norvegicus. As to the kind of experiment: Minimum effective dose administered subcutaneously to block the effect of 8-hydroxy-DPAT. Format: functional. In short, it runs like this:
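Rats pretreated sc with vehicle or test agent, then given 8-OH-DPAT iv 30 min later to induce the behavioral syndrome. Groups of at least 10 rats were used, and the 8-OH-DPAT ED50 was determined by the sequential up/down method.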

The target of assay [7] is Serotonin 2 (5-HT2) receptor (Rattus norvegicus) (UniProt P30994+P08909+P14842). As to the kind of experiment: (§4) In vitro binding affinity towards the 5-hydroxytryptamine 2 receptor at 10 e-6 M. Format: protein assay. In short, it runs like this:
as §1

In assay [8] the target is T2, 5-hydroxytryptamine receptor 1A (Rattus norvegicus, UniProt P19327).
T2 sequence (P19327 whole entry): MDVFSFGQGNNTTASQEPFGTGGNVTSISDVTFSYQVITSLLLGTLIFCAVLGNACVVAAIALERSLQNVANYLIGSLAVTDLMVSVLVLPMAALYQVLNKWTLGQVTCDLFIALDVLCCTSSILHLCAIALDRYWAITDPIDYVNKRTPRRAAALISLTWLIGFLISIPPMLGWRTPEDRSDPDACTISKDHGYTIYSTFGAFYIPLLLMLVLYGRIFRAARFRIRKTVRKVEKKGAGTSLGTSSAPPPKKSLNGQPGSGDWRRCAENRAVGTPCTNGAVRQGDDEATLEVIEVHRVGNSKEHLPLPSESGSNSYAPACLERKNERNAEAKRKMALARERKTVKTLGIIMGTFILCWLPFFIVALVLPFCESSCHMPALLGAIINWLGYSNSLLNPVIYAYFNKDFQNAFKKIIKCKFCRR
As to the kind of experiment: In vitro binding affinity towards the 5-hydroxytryptamine 1A receptor was evaluated. Put shortly:
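Receptor binding at the 5-HT1A site, reported as IC50. Each value is the mean IC50 ± standard error of at least three experiments, each run in triplicate.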

The target in assay [9] is Adrenergic receptor alpha-2 (Rattus norvegicus) (UniProt P22086+P19328+P22909). The experiment in a line: In vitro binding affinity towards the noradrenergic alpha-2 receptor at 10 e-6 M. In kind it is protein assay. In short, it runs like this: as §1
Assay [10] has as its target T3, 5-hydroxytryptamine receptor 2C (Rattus norvegicus) (UniProt P08909).
T3 sequence (whole entry): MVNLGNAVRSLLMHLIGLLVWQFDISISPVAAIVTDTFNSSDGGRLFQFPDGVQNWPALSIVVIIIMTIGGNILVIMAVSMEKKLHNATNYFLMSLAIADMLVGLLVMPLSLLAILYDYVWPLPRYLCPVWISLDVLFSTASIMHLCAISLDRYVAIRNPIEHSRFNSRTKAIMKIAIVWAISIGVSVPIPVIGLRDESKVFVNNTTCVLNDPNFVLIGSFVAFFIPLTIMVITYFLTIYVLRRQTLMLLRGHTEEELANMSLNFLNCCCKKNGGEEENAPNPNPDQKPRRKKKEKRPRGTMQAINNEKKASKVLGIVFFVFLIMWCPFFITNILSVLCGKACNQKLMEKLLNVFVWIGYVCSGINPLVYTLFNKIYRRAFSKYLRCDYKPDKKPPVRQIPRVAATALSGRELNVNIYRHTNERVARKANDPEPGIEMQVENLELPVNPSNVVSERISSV
The experiment in a line: In vitro binding affinity towards the 5-hydroxytryptamine 1C receptor at 10 e-6 M. In short, it runs like this:
as §1

Assay [11] has as its system Rattus norvegicus. As to the kind of experiment: Decrease in hippocampal level of 5-HTat preinjection of 0.1 mg/kg, sc. In kind it is functional, Hippocampus. Conditions: route subcutaneous.
The target of assay [12] is Adrenergic receptor beta (Rattus norvegicus, UniProt P18090+P10608+P26255). The description is as §2. Format: protein assay. In short, it runs like this:
as §3

Assay [13] relates to Rattus norvegicus. The experiment in a line: Decrease in hippocampal level of 5-HT at preinjection of 1 mg/kg, sc. In kind it is functional, Hippocampus. As to conditions: route subcutaneous.
The target of assay [14] is T1, Adrenergic receptor alpha-1. As to the kind of experiment: In vitro binding affinity towards the noradrenergic alpha-1 receptor at 10 e-6 M. Format: protein assay. Put shortly:
as §1

Assay [15] deals with Rattus norvegicus. As to the kind of experiment: Decrease in hippocampal level of 5-HT at preinjection of 5 mg/kg, sc. In kind it is functional, Hippocampus. As to conditions: route subcutaneous. Put shortly:
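Microdialysis in conscious, freely moving rats. Test agent given sc, and extracellular 5-HT measured in hippocampus for up to 2.5 h after dosing. Values expressed as % of preinjection control levels.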

In assay [16] the target is Serotonin 2 (5-HT2) receptor (Rattus norvegicus, UniProt P30994+P08909+P14842). The assay is described as §4. Format: protein assay. In short, it runs like this: as §1
For assay [17], the target named is T1, Adrenergic receptor alpha-1. The experiment in a line: In vitro binding affinity towards the alpha-1 receptor at 10 e-6 M. In kind it is protein assay. Put shortly:
as §1

For orientation: inhibition means the share of the control response that was lost under treatment. A lower inhibition goes with a weak effect. Usually IC50 stands for the concentration that inhibits the measured activity by half. Low values mean inhibition by little substance, high ones a need for much substance.

The structures appear in SMILES notation. Some results are limits rather than exact numbers.

Sequence of D(2) dopamine receptor (Rattus norvegicus) (P61169 whole entry): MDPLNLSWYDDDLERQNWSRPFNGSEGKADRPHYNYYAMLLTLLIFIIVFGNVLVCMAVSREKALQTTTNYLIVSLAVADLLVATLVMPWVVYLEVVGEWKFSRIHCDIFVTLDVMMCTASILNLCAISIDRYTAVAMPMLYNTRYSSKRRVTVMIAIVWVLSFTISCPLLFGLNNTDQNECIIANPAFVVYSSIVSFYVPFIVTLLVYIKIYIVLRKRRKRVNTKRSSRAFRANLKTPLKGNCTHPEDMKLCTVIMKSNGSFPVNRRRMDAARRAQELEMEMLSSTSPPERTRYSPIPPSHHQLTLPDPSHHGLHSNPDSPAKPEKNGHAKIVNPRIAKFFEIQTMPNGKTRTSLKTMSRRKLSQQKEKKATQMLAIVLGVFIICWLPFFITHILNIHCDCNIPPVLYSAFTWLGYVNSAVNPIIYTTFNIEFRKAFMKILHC
Sequence of D(1A) dopamine receptor (Rattus norvegicus) (P18901 whole entry): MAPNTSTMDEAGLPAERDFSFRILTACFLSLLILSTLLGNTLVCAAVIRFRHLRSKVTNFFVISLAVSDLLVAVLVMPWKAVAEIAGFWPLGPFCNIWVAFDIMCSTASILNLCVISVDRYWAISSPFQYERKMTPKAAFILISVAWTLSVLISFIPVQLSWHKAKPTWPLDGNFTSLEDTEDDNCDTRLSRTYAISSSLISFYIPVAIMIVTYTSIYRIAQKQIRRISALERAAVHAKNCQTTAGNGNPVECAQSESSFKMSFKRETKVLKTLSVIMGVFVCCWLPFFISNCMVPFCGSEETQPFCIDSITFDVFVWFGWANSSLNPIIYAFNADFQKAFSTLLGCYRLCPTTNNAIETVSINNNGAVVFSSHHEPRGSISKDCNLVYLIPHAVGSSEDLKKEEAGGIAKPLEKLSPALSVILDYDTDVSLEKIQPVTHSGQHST
Sequence of Serotonin 2 (5-HT2) receptor (Rattus norvegicus) (P14842 whole entry, looked up, one chain of several): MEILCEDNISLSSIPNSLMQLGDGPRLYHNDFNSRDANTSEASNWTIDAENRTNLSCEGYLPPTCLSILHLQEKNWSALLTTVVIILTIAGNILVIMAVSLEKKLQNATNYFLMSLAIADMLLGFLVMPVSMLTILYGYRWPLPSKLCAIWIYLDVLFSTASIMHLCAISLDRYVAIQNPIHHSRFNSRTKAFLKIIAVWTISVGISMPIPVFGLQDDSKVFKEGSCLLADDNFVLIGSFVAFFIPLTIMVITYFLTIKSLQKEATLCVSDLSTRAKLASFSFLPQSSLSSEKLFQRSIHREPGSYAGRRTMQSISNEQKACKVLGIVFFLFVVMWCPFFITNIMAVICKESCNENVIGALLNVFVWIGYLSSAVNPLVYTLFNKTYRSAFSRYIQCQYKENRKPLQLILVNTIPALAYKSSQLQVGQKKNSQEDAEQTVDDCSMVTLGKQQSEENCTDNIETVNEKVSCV
Sequence of Serotonin 2 (5-HT2) receptor (Rattus norvegicus) (P30994 whole entry, looked up, one chain of several): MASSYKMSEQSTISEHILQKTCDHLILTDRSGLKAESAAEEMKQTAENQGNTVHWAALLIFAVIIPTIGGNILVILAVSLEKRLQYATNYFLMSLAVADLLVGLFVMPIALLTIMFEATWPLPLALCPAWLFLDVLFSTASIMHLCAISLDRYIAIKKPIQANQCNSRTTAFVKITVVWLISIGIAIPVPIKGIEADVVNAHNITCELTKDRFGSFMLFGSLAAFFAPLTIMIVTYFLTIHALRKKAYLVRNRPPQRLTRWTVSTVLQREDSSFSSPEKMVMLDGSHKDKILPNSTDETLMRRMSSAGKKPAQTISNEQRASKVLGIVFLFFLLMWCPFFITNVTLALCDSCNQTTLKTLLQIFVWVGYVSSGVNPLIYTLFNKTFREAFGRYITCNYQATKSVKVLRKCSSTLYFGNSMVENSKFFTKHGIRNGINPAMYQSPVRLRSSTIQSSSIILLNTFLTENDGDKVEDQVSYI

`COc1ccccc1N1CCN(CC(C(=O)NC(C)(C)C)c2ccccc2)CC1` (centres undefined): the inhibition in [1] turned out to be 14%; in [2] it was 20%; in [3] it was 27%; in [5], 20%; in [7], 37%; in assay [9] it was 10%. In assay [10], this compound registered an inhibition of 37%. For the same compound, the IC50 is 1491 nM in assay [4] and 33.9 nM in assay [8]. Further, the minimal effective dose in assay [6] (Rattus norvegicus, sc, read-out: MED) is 3 mg/kg.

`COc1ccccc1N1CCN(C[C@@H](C(=O)NC(C)(C)C)c2ccccc2)CC1` (stereo in doubt; (S)-5) gave an MED in assay [6] of 1 mg/kg.

In [11], `CCCN(CCC)C1CCc2cccc(O)c2C1` (centres undefined) [8-OH-DPAT] displayed a Decrease of 19.2%.

Compound `O=C1CC2(CCCC2)CC(=O)N1CCCCN1CCN(c2ncccn2)CC1` [BUSPIRONE] had an IC50 in assay [12] above 1000 nM. This compound registered a Decrease in assay [13] of 39.9%.

For the compound `COc1ccccc1N1CCN(C[C@H](C(=O)NC(C)(C)C)c2ccccc2)CC1`, the inhibition in [1] turned out to be 4%; in assay [2], 2%; in assay [3], 21%; in assay [5] it was 7%; in [7] it was 13%; in [9] it was 7%. The inhibition in assay [10] came to 14%. Further, the IC50 stood at 2781 nM in assay [14] and 437 nM in assay [8].

Take `COc1ccccc1N1CCN(C[C@@H](C(=O)NC(C)(C)C)c2ccccc2)CC1` [listing 1 of 2 here]: the inhibition is 20% in assay [1]; 22% in assay [2]; 22% in assay [3]; 12% in assay [5]; 11% in assay [9]; 50% in assay [10].

`COc1ccccc1N1CCN(CCN2C(=O)CC3(CCCC3)CC2=O)CC1.Cl.Cl`: the Decrease in assay [15] worked out at 37.6%.

As to `COc1ccccc1N1CCN(C[C@@H](C(=O)NC(C)(C)C)c2ccccc2)CC1` [listing 2 of 2 here], the IC50 in assay [16] is 1393 nM; in assay [8] it was 15.5 nM; in [17] it was 1878 nM.

In assay [6], `COc1ccccc1N1CCN(C[C@@H](C(=O)NC(C)(C)C)c2ccccc2)CC1` (stereo in doubt; (R)-5) returned an MED of 10 mg/kg.
